In ChEMBL document CHEMBL2424631, “The carbonate analogues of 5'-halogenated resiniferatoxin as TRPV1 ligands” (Eur J Med Chem, 2013):

Key:
Format in all cases: cell-based
[1] = target: T1, Transient receptor potential cation channel subfamily V member 1 (Homo sapiens, UniProt Q8NER1); experiment: Agonist activity at human TRPV1 expressed in CHO cells assessed as stimulation of Ca2+ uptake
Outline: (§1)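 Functional 45Ca2+ uptake assay in CHO cells heterologously expressing rat or human TRPV1. Agonism is reported as EC50, and as % of the capsaicin response. Antagonism is reported as Ki(ant) against capsaicin-stimulated 45Ca2+ uptake, and as % antagonism of that response. Ki and EC50 are mean ± SEM of three or more independent experiments.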

[2] = target: T2, Transient receptor potential cation channel subfamily V member 1 (Rattus norvegicus, UniProt O35433); experiment: Agonist activity at rat TRPV1 expressed in CHO cells assessed as stimulation of Ca2+ uptake; outline: as §1
T2 sequence (O35433 whole entry): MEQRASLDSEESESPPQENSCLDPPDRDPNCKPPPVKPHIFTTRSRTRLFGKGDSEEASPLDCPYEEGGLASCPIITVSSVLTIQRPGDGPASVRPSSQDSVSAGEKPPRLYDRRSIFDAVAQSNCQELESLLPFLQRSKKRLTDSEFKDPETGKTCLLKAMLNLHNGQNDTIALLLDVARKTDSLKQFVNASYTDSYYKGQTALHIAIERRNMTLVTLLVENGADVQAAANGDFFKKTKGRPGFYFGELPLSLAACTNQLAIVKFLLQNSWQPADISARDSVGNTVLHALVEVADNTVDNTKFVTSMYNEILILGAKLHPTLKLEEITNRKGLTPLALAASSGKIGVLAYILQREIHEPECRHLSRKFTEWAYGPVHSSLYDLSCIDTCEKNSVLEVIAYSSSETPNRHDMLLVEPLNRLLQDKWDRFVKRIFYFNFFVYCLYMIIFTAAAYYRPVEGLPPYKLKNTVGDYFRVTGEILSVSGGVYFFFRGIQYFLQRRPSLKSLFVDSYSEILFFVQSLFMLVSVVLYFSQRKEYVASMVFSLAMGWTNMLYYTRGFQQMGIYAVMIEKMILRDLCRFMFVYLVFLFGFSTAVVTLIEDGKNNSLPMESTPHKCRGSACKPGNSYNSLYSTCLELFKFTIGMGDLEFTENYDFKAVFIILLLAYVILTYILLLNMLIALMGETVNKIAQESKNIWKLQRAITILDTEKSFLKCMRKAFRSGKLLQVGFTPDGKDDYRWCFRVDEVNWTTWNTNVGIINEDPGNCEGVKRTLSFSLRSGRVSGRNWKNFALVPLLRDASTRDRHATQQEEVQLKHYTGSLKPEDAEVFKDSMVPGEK

[3] = target: T2, Transient receptor potential cation channel subfamily V member 1; experiment: Displacement of [3H]RTX from rat TRPV1 expressed in CHO cells
Outline: (§2)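 Competitive binding against [3H]RTX on rat or human TRPV1 heterologously expressed in CHO cells. Affinity is reported as Ki, as mean ± SEM of three or more independent experiments.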

[4] = target: T1, Transient receptor potential cation channel subfamily V member 1; experiment: Displacement of [3H]RTX from human TRPV1 expressed in CHO cells; outline: as §2
[5] = target: Transient receptor potential cation channel subfamily V member 1 (Rattus norvegicus) (UniProt O35433); experiment: Agonist activity at rat TRPV1 expressed in CHO cells assessed as stimulation of Ca2+ uptake relative to capsaicin; outline: as §1
Sequence of Transient receptor potential cation channel subfamily V member 1 (Rattus norvegicus) (O35433 whole entry): as above

[6] = target: T2, Transient receptor potential cation channel subfamily V member 1; experiment: Antagonist activity at rat TRPV1 expressed in CHO cells assessed as inhibition of capsaicin-stimulated Ca2+ uptake; outline: as §1
[7] = target: T1, Transient receptor potential cation channel subfamily V member 1; experiment: Antagonist activity at human TRPV1 expressed in CHO cells assessed as inhibition of capsaicin-stimulated Ca2+ uptake; outline: as §1
[8] = target: Transient receptor potential cation channel subfamily V member 1 (Rattus norvegicus) (UniProt O35433); experiment: Ratio of I-RTX Ki to compound Ki for rat TRPV1 expressed in CHO cells
[9] = target: Transient receptor potential cation channel subfamily V member 1 (Rattus norvegicus) (UniProt O35433); experiment: Partial antagonist activity at rat TRPV1 expressed in CHO cells assessed as inhibition of capsaicin-stimulated Ca2+ uptake measured as residual agonism; settings: concentration not given here; outline: as §1

T1 sequence (Q8NER1 whole entry): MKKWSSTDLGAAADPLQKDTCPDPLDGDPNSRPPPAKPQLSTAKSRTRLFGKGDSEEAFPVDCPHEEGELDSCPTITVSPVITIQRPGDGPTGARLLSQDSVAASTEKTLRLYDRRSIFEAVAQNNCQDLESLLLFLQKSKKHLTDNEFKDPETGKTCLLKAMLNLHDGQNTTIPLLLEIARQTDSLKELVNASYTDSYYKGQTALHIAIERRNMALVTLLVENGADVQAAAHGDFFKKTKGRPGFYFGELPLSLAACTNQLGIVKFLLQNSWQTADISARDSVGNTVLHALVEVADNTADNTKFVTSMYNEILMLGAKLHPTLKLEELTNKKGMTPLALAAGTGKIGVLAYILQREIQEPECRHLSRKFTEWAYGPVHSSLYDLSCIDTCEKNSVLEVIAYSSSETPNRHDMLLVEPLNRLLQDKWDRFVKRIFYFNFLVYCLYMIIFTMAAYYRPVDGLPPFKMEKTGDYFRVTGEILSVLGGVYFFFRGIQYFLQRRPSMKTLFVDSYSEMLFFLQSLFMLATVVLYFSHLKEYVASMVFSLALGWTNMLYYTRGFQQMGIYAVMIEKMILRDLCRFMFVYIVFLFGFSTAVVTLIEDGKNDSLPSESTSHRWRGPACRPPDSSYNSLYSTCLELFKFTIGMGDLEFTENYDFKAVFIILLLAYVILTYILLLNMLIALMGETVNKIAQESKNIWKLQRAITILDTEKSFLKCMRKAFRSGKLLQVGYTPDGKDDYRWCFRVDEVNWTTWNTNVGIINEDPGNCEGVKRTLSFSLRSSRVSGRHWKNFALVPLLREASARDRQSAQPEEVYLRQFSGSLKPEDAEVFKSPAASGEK

Compound | EC50 [1] [nM] | EC50 [2] [nM] | Ki [3] [nM] | Ki [4] [nM] | Activity [5] [%] | Ki [6] [nM] | Ki [7] [nM] | Ratio Ki [8] | inhibition [9] [%]
C=C(C)[C@]12C[C@@H](C)[C@@]34O[C@](Cc5ccccc5)(O[C@@H]1[C@@H]3C=C(COC(=O)Oc1cc(F)c(N)c(OC)c1)C[C@]1(O)C(=O)C(C)=C[C@@H]41)O2 | 17.9 | 3.17 | 2.21 | 830 | 83 |  |  |  | 
C=C(C)[C@]12C[C@@H](C)[C@@]34O[C@](Cc5ccccc5)(O[C@@H]1[C@@H]3C=C(COC(=O)Oc1cc(F)c(O)c(OC)c1)C[C@]1(O)C(=O)C(C)=C[C@@H]41)O2 | 16.3 | 4.97 | 1.17 | 138 |  |  |  |  | 
C=C(C)[C@]12C[C@@H](C)[C@@]34O[C@](Cc5ccccc5)(O[C@@H]1[C@@H]3C=C(COC(=O)Oc1cc(I)c(N)c(OC)c1)C[C@]1(O)C(=O)C(C)=C[C@@H]41)O2 |  |  | 3.01 | 990 |  | 2.68 | 1800 |  | 
C=C(C)[C@]12C[C@@H](C)[C@@]34O[C@](Cc5ccccc5)(O[C@@H]1[C@@H]3C=C(COC(=O)Oc1cc(Cl)c(O)c(OC)c1)C[C@]1(O)C(=O)C(C)=C[C@@H]41)O2 | 183 |  | 1.64 | 50 | 13 | 21.3 | 451 |  | 
C=C(C)[C@]12C[C@@H](C)[C@@]34O[C@](Cc5ccccc5)(O[C@@H]1[C@@H]3C=C(COC(=O)Oc1cc(Br)c(N)c(OC)c1)C[C@]1(O)C(=O)C(C)=C[C@@H]41)O2 |  |  | 1.83 | 212 |  | 2.46 | 666 | 5 | 
C=C(C)[C@]12C[C@@H](C)[C@@]34O[C@](Cc5ccccc5)(O[C@@H]1[C@@H]3C=C(COC(=O)Oc1cc(Cl)c(N)c(OC)c1)C[C@]1(O)C(=O)C(C)=C[C@@H]41)O2 |  |  | 2.5 | 330 |  | 4.06 | 1400 | 5 | 
C=C(C)[C@]12C[C@@H](C)[C@@]34O[C@](Cc5ccccc5)(O[C@@H]1[C@@H]3C=C(COC(=O)Cc1cc(I)c(O)c(OC)c1)C[C@]1(O)C(=O)C(C)=C[C@@H]41)O2 [IODORESINIFERATOXIN] |  |  |  | 11.8 |  |  | 5.87 |  | 
C=C(C)[C@]12C[C@@H](C)[C@@]34O[C@](Cc5ccccc5)(O[C@@H]1[C@@H]3C=C(COC(=O)Oc1cc(Br)c(O)c(OC)c1)C[C@]1(O)C(=O)C(C)=C[C@@H]41)O2 |  |  | 1.64 | 33.3 |  | 5.2 | 512 | 2 | 13
C=C(C)[C@]12C[C@@H](C)[C@@]34O[C@](Cc5ccccc5)(O[C@@H]1[C@@H]3C=C(COC(=O)Oc1ccc(NS(C)(=O)=O)c(OC)c1)C[C@]1(O)C(=O)C(C)=C[C@@H]41)O2 | 16.5 | 4.62 | 1.28 | 82 | 89 |  |  |  | 
C=C(C)[C@]12C[C@@H](C)[C@@]34O[C@](Cc5ccccc5)(O[C@@H]1[C@@H]3C=C(COC(=O)Cc1ccc(O)c(OC)c1)C[C@]1(O)C(=O)C(C)=C[C@@H]41)O2 [RESINIFERATOXIN] | 0.92 |  |  | 1.23 |  |  |  |  | 
C=C(C)[C@]12C[C@@H](C)[C@@]34O[C@](Cc5ccccc5)(O[C@@H]1[C@@H]3C=C(COC(=O)Oc1cc(I)c(O)c(OC)c1)C[C@]1(O)C(=O)C(C)=C[C@@H]41)O2 |  |  | 1.66 | 49 |  | 2.23 | 189 | 5 | 
C=C(C)[C@]12C[C@@H](C)[C@@]34O[C@](Cc5ccccc5)(O[C@@H]1[C@@H]3C=C(COC(=O)Oc1ccc(N)c(OC)c1)C[C@]1(O)C(=O)C(C)=C[C@@H]41)O2 | 6.28 | 1.84 | 0.58 | 140 |  |  |  |  | 
